Assays:
[1] = test system: HL-60; test: Ratio of 1alpha,25-(OH)2D3 ED50 to compound ED50 for induction of human HL60 cell differentiation by nitro blue tetrazolium reduction assay; assay type: functional
Method in brief: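 HL-60 promyelocytes were scored for maturation to monocytes as the percentage of cells reducing nitro blue tetrazolium. ED₅₀, the concentration giving 50% maturation, was taken from dose−response curves. The experiment was run in duplicate twice. Each value is the mean of the 1α,25-(OH)₂D₃ ED₅₀ divided by the analogue ED₅₀.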

[2] = molecular target: T1, Vitamin D3 receptor (Rattus norvegicus) (UniProt P13053); test: Ratio of 1alpha,25-(OH)2D3 ED50 to compound ED50 for VDR-mediated 24-hydroxylase gene expression in rat ROS 17/2.8 cells after 16 hrs by luciferase reporter assay; assay type: cell-based
T1 sequence (whole entry): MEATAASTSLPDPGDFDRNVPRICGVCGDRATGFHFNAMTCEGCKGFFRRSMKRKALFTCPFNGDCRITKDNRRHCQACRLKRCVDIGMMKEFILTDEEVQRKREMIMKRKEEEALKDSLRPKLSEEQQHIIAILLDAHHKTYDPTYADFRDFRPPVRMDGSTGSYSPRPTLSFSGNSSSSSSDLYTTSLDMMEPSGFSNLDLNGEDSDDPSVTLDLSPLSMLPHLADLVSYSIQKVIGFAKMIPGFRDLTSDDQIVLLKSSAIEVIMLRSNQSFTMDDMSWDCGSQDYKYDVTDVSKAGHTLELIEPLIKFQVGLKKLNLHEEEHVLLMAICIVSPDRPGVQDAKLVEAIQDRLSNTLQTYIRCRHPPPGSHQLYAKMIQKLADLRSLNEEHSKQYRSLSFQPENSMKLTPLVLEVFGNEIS
Method in brief: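 Rat osteosarcoma cells stably transfected with a 24-hydroxylase gene reporter plasmid were used as a transcription assay. ED₅₀ is the concentration raising luciferase activity by 50%, taken from dose−response curves. Each value is the ratio of the 1α,25-(OH)₂D₃ ED₅₀ to the analogue ED₅₀.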

[3] = molecular target: T1, Vitamin D3 receptor (Rattus norvegicus); test: Ratio of 1alpha,25-(OH)2D3 Ki to compound Ki for full-length recombinant rat vitamin D receptor after 30 mins by liquid scintillation counting
Method in brief: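 Competitive binding to VDR was run against radiolabeled 1α,25-(OH)₂D₃ at 1 nM. […] Duplicate determinations were made on two separate occasions. Each value is the mean of the 1α,25-(OH)₂D₃ Ki divided by the analogue Ki.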

[4] = test system: Rattus norvegicus; test: Effect on intestinal calcium transport in weanling Sprague-Dawley rat assessed as increase in ratio of serosal to mucosal calcium level at 32 pmol/day, ip administered as 4 consecutive daily doses measured 24 hrs after last dose; assay type: functional
[5] = test system: Rattus norvegicus; test: Effect on bone calcium mobilization in weanling Sprague-Dawley rat assessed as serum calcium level at 780 pmol/day, ip administered as 4 consecutive daily doses measured 24 hrs after last dose (reference value: 4.2 to 4.9 mg/dL); assay type: functional
[6] = test system: Rattus norvegicus; test: Effect on bone calcium mobilization in weanling Sprague-Dawley rat assessed as serum calcium level at 87 pmol/day, ip administered as 4 consecutive daily doses measured 24 hrs after last dose (reference value: 4.2 to 4.9 mg/dL); assay type: functional
[7] = test system: Rattus norvegicus; test: Effect on bone calcium mobilization in weanling Sprague-Dawley rat assessed as serum calcium level at 32 pmol/day, ip administered as 4 consecutive daily doses measured 24 hrs after last dose (reference value: 4.2 to 4.9 mg/dL); assay type: functional
[8] = test system: Rattus norvegicus; test: Effect on intestinal calcium transport in weanling Sprague-Dawley rat assessed as increase in ratio of serosal to mucosal calcium level at 780 pmol/day, ip administered as 4 consecutive daily doses measured 24 hrs after last dose; assay type: functional
[9] = test system: Rattus norvegicus; test: Effect on intestinal calcium transport in weanling Sprague-Dawley rat assessed as increase in ratio of serosal to mucosal calcium level at 87 pmol/day, ip administered as 4 consecutive daily doses measured 24 hrs after last dose; assay type: functional
[10] = test system: Rattus norvegicus; test: Effect on intestinal calcium transport in weanling Sprague-Dawley rat assessed as increase in ratio of serosal to mucosal calcium level at 7020 pmol/day, ip administered as 4 consecutive daily doses measured 24 hrs after last dose; assay type: functional
[11] = test system: Rattus norvegicus; test: Effect on bone calcium mobilization in weanling Sprague-Dawley rat assessed as serum calcium level at 35100 pmol/day, ip administered as 4 consecutive daily doses measured 24 hrs after last dose (reference value: 4.2 to 4.9 mg/dL); assay type: functional
[12] = test system: Rattus norvegicus; test: Effect on intestinal calcium transport in weanling Sprague-Dawley rat assessed as increase in ratio of serosal to mucosal calcium level at 35100 pmol/day, ip administered as 4 consecutive daily doses measured 24 hrs after last dose; assay type: functional
[13] = test system: Rattus norvegicus; test: Effect on bone calcium mobilization in weanling Sprague-Dawley rat assessed as serum calcium level at 7020 pmol/day, ip administered as 4 consecutive daily doses measured 24 hrs after last dose (reference value: 4.2 to 4.9 mg/dL); assay type: functional

Ratio ED50 [2]	Ratio Ki [3]	Compound	Ratio ED50 [1]	Ratio [4]	Activity [5]	Activity [6]	Activity [7]	Ratio [8]	Ratio [9]	Ratio [10]	Activity [11]	Ratio [12]	Activity [13]
2	0.5	C=C1CC/C(=C/C=C2\CCC[C@]3(C)[C@@H]([C@@H](C)CCCC(C)(C)O)CC[C@@H]23)C[C@H]1O	2.5										
0.001	0.01	C=C1CC[C@H](O)C/C1=C/C=C1\CCC[C@]2(C)[C@@H]([C@H](C)CCCC(C)(C)O)CC[C@@H]12 [CALCIFEDIOL ANHYDROUS]	0.001										
0.2	0.33	C=C1CC(=C)[C@H](O)C/C1=C/C=C1\CCC[C@]2(C)[C@@H]([C@@H](C)CCCC(C)(C)O)CC[C@@H]12	0.22	9	7.5 mg/dL	4.8 mg/dL	4.3 mg/dL	14.3	9.8				
29	1	C=C1[C@H](O)CC(=C/C=C2\CCC[C@]3(C)[C@@H]([C@@H](C)CCCC(C)(C)O)CC[C@@H]23)C[C@H]1O [DP001]	25										
0.0005	0.05	C=C1CC(=C)[C@H](O)C/C1=C/C=C1\CCC[C@]2(C)[C@@H]([C@H](C)CCCC(C)(C)O)CC[C@@H]12	0.005		5.4 mg/dL	4.4 mg/dL		9.4	5.7	10.2		9.7	8.2 mg/dL

The next lines start with the compound.

Compound	Ratio ED50 [2]	Ratio Ki [3]	Ratio ED50 [1]	Ratio [4]	Activity [5]	Activity [6]	Activity [7]	Ratio [8]	Ratio [9]	Ratio [10]	Activity [11]	Ratio [12]	Activity [13]
C=C1CC/C(=C\C=C2/CCC[C@]3(C)[C@@H]([C@H](C)CCCC(C)(C)O)CC[C@@H]23)C[C@H]1O	0.001	0.02	0.01										
C=C1CC/C(=C/C=C2\CCC[C@]3(C)[C@@H]([C@@H](C)CCCC(C)(C)O)CC[C@@H]23)C(=C)[C@H]1O	1	0.33	4	7.9	9.7 mg/dL	4.9 mg/dL	4.8 mg/dL	12.6	10.2				
C=C1CC/C(=C\C=C2/CCC[C@]3(C)[C@@H]([C@@H](C)CCCC(C)(C)O)CC[C@@H]23)C[C@H]1O	0.07	0.1	0.07										
C=C1CC/C(=C/C=C2\CCC[C@]3(C)[C@@H]([C@H](C)CCCC(C)(C)O)CC[C@@H]23)C(=C)[C@H]1O	1	0.25	2		5.9 mg/dL	4.5 mg/dL		11.8	8.5	9.8	8.2 mg/dL	11.3	8.8 mg/dL
C=C1CC/C(=C/C=C2\CCC[C@]3(C)[C@@H]([C@H](C)CCCC(C)(C)O)CC[C@@H]23)C[C@H]1O	0.7	0.2	2.2										
C=C1/C(=C\C=C2/CCC[C@]3(C)[C@@H]([C@H](C)CCCC(C)(C)O)CC[C@@H]23)C[C@@H](O)C[C@@H]1O [CALCITRIOL]					7.5 mg/dL	5 mg/dL							

Reference: ChEMBL document CHEMBL3351472, “Synthesis and Biological Activity of 25-Hydroxy-2-methylene-vitamin D3 analogues monohydroxylated in the A-ring” (J Med Chem, 2014)
